RGS4 act = RGS4 potentiators or activators, primary screen, cell-based, HEK293 M3R inducible RGS4, calcium flux; carbachol calcium flux Fluo4; stronger effect = lower value; B-score at 10 µM; actives 0.92% (n = 310,000);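 active = B-score of the integrated calcium signal more than 4 SD below the library mean, with starting fluorescence not abnormally high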;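 also: negative B-score means reduced calcium response which marks RGS4 activation or potentiation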
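Assay system: HEK293 FlpIn-TREx cells, stable M3R, doxycycline-inducible RGS4 / Probe or stimulus: carbachol, ECmax concentration / Times: overnight RGS4 induction, 30 min dye load 37 °C, 20 min compound RT / Signal: kinetic calcium fluorescence imaging with Fluo4-AM dye, 2 µM / Measure: Agonist-evoked peak-minus-minimum fluorescence over baseline, integrated ratio, B score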
MrgX1 antagonist = antagonists of human MrgX1 receptor, primary screen, HEK293 cells, Fluo-4 calcium flux. AID 588676, 2011. BAM8-22 antagonism; stronger effect = lower value. B-score at 10 µM. actives 1.3% (n = 310,000). Mas-related G-protein coupled receptor member X1 (Homo sapiens), Q96LB2;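 active = calcium-response B-score plate-corrected more than 3 library SD below zero, starting fluorescence within 5 deviations, no agonist response on first addition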;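 also: peak minus trough fluorescence over baseline after final BAM8-22 challenge near maximal dose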
RGS4 block = RGS4 inhibitors, primary screen, cell-based, HEK293 M3R inducible RGS4, calcium flux. Regulator of G-protein signaling 4 (Homo sapiens), P49798. Fluo-4 calcium flux; stronger effect = higher value; triggered by carbachol at its EC20. B-score at 10 µM. actives 0.45% (n = 310,000). AID 463165, 2010;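 active = B-score, a plate-corrected calcium signal, over three deviations above library mean, with baseline fluorescence within five deviations of library mean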;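 also: RGS4 expression induced by doxycycline in cells with stable M3 receptor; B-score is computed from the integrated fluorescence ratio over baseline after carbachol; higher B-score means a larger calcium signal and so more RGS4 inhibition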
MrgX1 allo act = positive allosteric modulators of MrgX1, primary screen, HEK293 cells, Fluo-4 calcium flux; FDSS; stronger effect = higher value; AID 588675, 2011; B-score at 10 µM; actives 0.63% (n = 310,000);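 active = plate-corrected calcium response at least 3 library SD above typical, normal starting fluorescence, not activating the receptor alone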;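 also: compound read alongside a low EC10 to EC30 dose of BAM8-22 agonist; peak minus trough fluorescence over baseline measured at the second addition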
MrgX1 ag = agonists of human MrgX1 receptor, primary screen, HEK293 cells, Fluo-4 calcium flux. B-score at 10 µM. actives 0.44% (n = 310,000). Mas-related G-protein coupled receptor member X1 (Homo sapiens), Q96LB2. Fluo-4 calcium fluorescence, agonist mode; stronger effect = higher value;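 active = calcium response B-score plate-corrected fluorescence ratio at least 3 library SD, with starting fluorescence B-score inside 5 SD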
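Assay system: MrgX1-expressing HEK293 cells / Amount: fifteen thousand cells per well / Doses: test compound in the initial addition of three / Timing: cells plated overnight, dye loaded 0.5 h 37 °C, 0.5 h room temperature / Technique: kinetic calcium dye fluorescence, Fluo-4 NW / Control set: positive and negative controls per plate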
KCC2 mod = KCC2 cotransporter modulators, thallium flux, primary screen, cell-based, HEK293 KCC2, FluoZin-2 fluorescence, MLSMR; actives 2.2% (n = 190,000); B-score of Tl+ flux slope (higher = more flux/activation; lower = inhibition) at 10 µM; KCC2 cells, thallium flux FluoZin-2 fluorescence; AID 1456, 2008;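 active = thallium flux slope and its plate-corrected score both differing from the plate sample mean at a set confidence after two filtering rounds, in either direction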;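 also: slope of fluorescence scaled to starting intensity during 10 to 20 s after thallium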
MrgX1 antag conf = MrgX1 receptor antagonists, duplicate retest, confirmation, HEK293 cells, Fluo-4 calcium flux; shares compounds with MrgX1 antagonist; BAM8-22 calcium flux; stronger effect = lower value; remaining BAM8-22 calcium response % of control (stronger effect = lower value), % at 10 µM; actives 19% (n = 2,300); AID 602420, 2012;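 active = remaining agonist calcium response no higher than 100% minus 3 SD of agonist-only control wells, with starting fluorescence near control levels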;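 also: agonist BAM8-22 given at a near maximal EC90 to ECmax level; peak minus minimum fluorescence divided by baseline after agonist addition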
HEK293 Ca flux = nonspecific calcium signal in parental HEK293, confirmation, counter-screen for MrgX1 antagonist project, parental HEK293 cells, Fluo-4 calcium flux | actives 2% (n = 4,000) | Fluo-4 calcium fluorescence, FDSS | AID 624111, 2012 | shares compounds with MrgX1 antagonist | fluorescence ratio F(max-min)/F0 at 10 µM;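 active = duplicate-averaged calcium fluorescence ratio at least three times the standard deviation of buffer wells, a nonspecific response in parental cells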
HEK293 Ca counter = calcium response in parental HEK293 cells, primary screen, counter-screen for MrgX1 allosteric activator project, cell-based, Fluo-4 calcium flux, duplicate; actives 0.4% (n = 4,000); AID 624114, 2012; Fluo-4 fluorescence ratio; stronger effect = higher value; shares compounds with MrgX1 antagonist; fluorescence ratio F(max-min)/F0 at 10 µM;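 active = calcium fluorescence ratio, averaged over duplicates, at least 3 SD of the buffer-well ratio, meaning a nonspecific response in receptor-free cells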;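 also: untransfected parental HEK293 lacking MrgX1 used as counterscreen for MrgX1 allosteric activators; fluorescence change taken during the second addition on a kinetic imager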
HEK293 Ca cntr2 = calcium response in parental HEK293 cells, primary screen, counter-screen for MrgX1 agonist project, cell-based, Fluo-4 calcium flux, duplicate, agonist mode | shares compounds with MrgX1 antagonist | Fluo-4 calcium fluorescence (FDSS); stronger effect = higher value | fluorescence ratio F(max-min)/F0 at 10 µM | actives 8.7% (n = 4,000) | AID 624115, 2012;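 active = calcium fluorescence ratio at least three times the spread of buffer wells, meaning a non-specific response in parental cells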
Starred values were filed as active, the others as inactive; i = inactive; nt = not tested or not shown. Shown are actives, neighbours in structure and some others; about 4.7% of the full set was active somewhere.

SMILES	RGS4 act	MrgX1 antagonist	RGS4 block	MrgX1 allo act	MrgX1 ag	KCC2 mod	MrgX1 antag conf	HEK293 Ca flux	HEK293 Ca counter	HEK293 Ca cntr2
CCC(=O)c1ccc(OCC(=O)c2ccc3c(c2)NC(=O)CO3)cc1	i	i	i	i	i	0.887	nt	nt	nt	nt
COC(=O)[C@@H](NCc1cccc(CN([C@H](C(=O)OC)C(C)C)S(C)(=O)=O)c1)C(C)C	i	i	i	i	i	nt	nt	nt	nt	nt
Cc1cccc(NC(=O)c2ccc(CN3CCN(Cc4ccccc4)CC3)cc2)c1	i	-7.88*	i	i	i	-0.581	i	i	i	i
COc1cc2cc(CN(CCO)S(=O)(=O)c3ccccc3Cl)c(=O)[nH]c2cc1OC	i	-7.74*	i	i	i	0.665	i	i	i	i
COc1cc(NC(=O)c2ccco2)c(OC)cc1NC(=O)Nc1ccccc1Cl	i	-5.89*	i	i	i	0.148	i	i	i	i
CCCn1c(=O)c(C(=O)NNS(=O)(=O)c2ccc(Cl)cc2)c(O)c2ccccc21	i	i	i	i	i	-0.0148	nt	nt	nt	nt
COc1ccc(C(=O)NC2CCN(C(=S)Nc3ccc(C)cc3)CC2)cc1	i	-4.75*	i	i	i	-0.349	i	i	i	i
CCOC(=O)C1CCN(C(=O)Cn2c(=O)oc3cc(S(=O)(=O)N4CCCC4)ccc32)CC1	i	-5.08*	i	i	i	nt	i	i	i	i
Cc1ccc(Cc2nc(-c3cccnc3)no2)cc1	i	-4.79*	i	i	i	-1.4	i	i	i	i
Cc1ccc(S(=O)(=O)N2CCCC2C(=O)NC2CCCCC2)cc1 (centres undefined)	i	-13.7*	i	i	i	0.829	i	i	i	i
C[C@@]12C(=O)N(c3ccc(F)cc3)C(=O)N1[C@@H]1c3ccccc3OC[C@@H]1[C@H]2c1ccccc1	i	i	i	i	i	nt	nt	nt	nt	nt
CC(C)(C)NNC(=S)Nc1cccc(C(F)(F)F)c1	i	i	i	i	i	0.755	nt	nt	nt	nt
CCOC(=O)C(=Cc1ccc(Br)cc1)C(=O)OCC	i	i	i	i	i	-0.487	nt	nt	nt	nt
COc1ccc(OCC(=O)N(Cc2sccc2C)C2CCS(=O)(=O)C2)cc1 (centres undefined)	i	i	i	i	i	nt	nt	nt	nt	nt
COc1ccc(NC(=O)N2CCCC2C(=O)NCc2ccc(F)cc2)cc1 (centres undefined)	i	-12.6*	i	i	i	-0.382	i	i	i	i
Cc1cc(/C=N/n2cnnc2)c(C)n1-c1ccc2c(c1)OCO2	i	i	i	i	i	nt	nt	nt	nt	nt
CSc1ccc(CN2CCN(Cc3ccccc3)C(CCO)C2)cc1 (centres undefined)	i	-4.84*	i	i	i	nt	82.7%*	i	i	i
CCN(CC)CCNc1nc2c(c(=O)n(C)c(=O)n2C)n1C/C=C(/C)Cl	i	-4.64*	i	i	i	nt	i	i	i	i
O=C(CSc1ccc(F)cc1)Nc1ccccc1N1CCOCC1	i	i	i	i	i	nt	nt	nt	nt	nt
COC(=O)CNC(=O)CNC(=O)Nc1ccccc1	i	-8.09*	i	i	i	nt	82.9%*	i	i	i
CCc1cc2cc(C)ccc2nc1SCC(=O)NNC(=O)c1ccco1	i	i	i	i	i	nt	nt	nt	nt	nt
CCN(C(=O)CSc1ccc2ccccc2c1)C1CCS(=O)(=O)C1 (centres undefined)	i	-4.6*	i	i	i	-0.807	i	i	i	i
Cc1cc(F)ccc1NC(=O)c1cc(S(=O)(=O)N2CCc3ccccc32)cn1C	i	-5.27*	i	i	i	nt	i	i	i	i
Cc1ccc(-c2noc(C3CCN(C(=O)Nc4ccc(C#N)cc4)CC3)n2)o1	i	-4.64*	i	i	i	nt	76.1%*	i	i	i
CC(=O)CSc1ccc(-c2nc3ccccc3[nH]2)cn1	i	i	i	i	i	nt	nt	nt	nt	nt
SMILES	RGS4 act	MrgX1 antagonist	RGS4 block	MrgX1 allo act	MrgX1 ag	KCC2 mod	MrgX1 antag conf	HEK293 Ca flux	HEK293 Ca counter	HEK293 Ca cntr2
Cc1ccc(S(=O)(=O)NCC(c2ccco2)N2CCc3ccccc3C2)cc1 (centres undefined)	i	-5.14*	i	i	i	nt	i	i	i	i
CCOC(=O)C1(Cc2ccccc2)C(=O)N(CCCN(C)C)c2ccccc21 (centres undefined)	i	i	i	i	i	nt	nt	nt	nt	nt
Cc1ccccc1Cc1c(C)nc2c(C(=O)NCc3ccc4c(c3)OCO4)cnn2c1C	i	-4.81*	i	i	i	-0.0723	i	i	i	i
COc1ccc(S(=O)(=O)NCCOc2ccccc2)cc1OC	i	i	i	i	i	-0.109	nt	nt	nt	nt
COc1ccc(NC2CCCN(C(=O)c3ccc4[nH]c(C)c(C)c4c3)C2)cc1 (centres undefined)	i	i	i	i	i	nt	nt	nt	nt	nt
CCCCOc1ccc(NC(=O)CSc2cccc3cccnc23)cc1	i	-6.71*	i	i	i	2.02	i	i	i	i
Cc1ccc(Nc2nc(C(=O)N3CCC(C(=O)N4CCN(C)CC4)CC3)cs2)cc1	i	-8.25*	i	i	i	0.685	i	i	i	i

Assay outcomes as filed in PubChem.
